Compound activity from PubChem.
TMEM16A act: mouse TMEM16A channel activation, primary screen. Q8BHY3. HEK293 TMEM16A/YFP-H148Q/I152L, iodide quench fluorescence; hits give low values. B-score at 10 µM. hit rate 0.3% among 340,000. AID 623877;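 active = fluorescence-ratio B-score plate-corrected deviation score at least 3 library SD below zero, with starting fluorescence score within 5 deviations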;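 also: channel opened by trigger with iodide after compound preincubation; score built on the fluorescence ratio of max minus min over baseline; more negative score means more quench and so TMEM16A activation or potentiation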
DNA FID counter: fluorescent intercalator displacement, NS3 helicase counter-screen. hit rate 0.17% among 290,000. inhibition, % at 7.9 µM. DNA fluorescent intercalator displacement, fluorescence; in the data active = inhibition above about 37%;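 also: 0% = vehicle and 100% = reference compound; higher means more ethidium bromide displaced from hairpin DNA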
ANO1 block: mouse TMEM16A channel inhibition, primary screen; hit rate 1.2% among 310,000; AID 588511; Q8BHY3; normalized B-score (activity score, 25-100; higher = stronger inhibition) at 10 µM; HEK293 TMEM16A/YFP iodide influx fluorescence, ionomycin;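 active = ratio plate-corrected score three or more library SD toward inhibition, starting fluorescence score within five deviations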;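 also: score derived from kinetic fluorescence span divided by baseline fluorescence per well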
UBC13 inh: blocks human UBC13 polyubiquitin chain formation. P61088. TR-FRET. inhibition, % at 20 µM. hit rate 0.47% among 330,000; in the data active = inhibition above about 45%, passing the limit was not always enough
Target sequence (P61088 whole entry, looked up): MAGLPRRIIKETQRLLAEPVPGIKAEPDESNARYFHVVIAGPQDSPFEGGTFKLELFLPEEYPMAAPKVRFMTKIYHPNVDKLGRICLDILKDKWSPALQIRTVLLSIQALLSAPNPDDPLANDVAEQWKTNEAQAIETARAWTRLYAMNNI
Apaf1 inhib: blocks human Apaf-1 apoptosome activity; inhibition, % at 20 µM; hit rate 0.71% among 330,000; O14727; reconstituted apoptosome caspase-3 activity, DEVD-Rh110 fluorescence; active = inhibition of at least 40% at 20 µM;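 also: plate controls were DMSO wells for no effect and DEVD-CHO caspase inhibitor wells for full effect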
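Material: reconstituted apoptosome with Apaf-1, cytochrome c, caspase-9, procaspase-3, dATP. Technique: Rh110 fluorescence intensity. Buffer or medium: pH 7.5 Hepes buffer with CHAPS, BSA, DTT. Times: 30 min plus 50 min, RT.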
Apaf-1 inh conf2: Apaf-1 inhibition, single-dose confirmed. hit rate 25% among 1,800. shares compounds with Apaf1 inhib. inhibition, % at 20 µM. reconstituted apoptosome, caspase-3 DEVD-Rh110 fluorescence;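 active = mean inhibition of at least 40% at 20 µM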;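 also: plate controls were DMSO wells for no effect and DEVD-CHO caspase inhibitor control wells for full effect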
Rh110 interf inh: Rh110 signal interference in Apaf-1 inhibitor counter-screen; shares compounds with Apaf1 inhib; Rh110 fluorescence interference, quenched caspase reaction; activation (fluorescence interference), % at 20 µM; 1,800 tested, under 10 active; AID 504615;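 active = signal rise of 40% or more at 20 µM, treated as a fluorescence artifact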
Apaf1 inh interf: Apaf-1 inhibitor counter-screen fluorescence artifact; 460 tested, under 10 active; fluorescence interference counterscreen, Apaf-1 assay format; shares compounds with Apaf1 inhib; AID 588538; IC50, µM; call rule not given here
TMEM16A reconf: re-confirmation of mouse TMEM16A chloride channel inhibitors; HEK293 TMEM16A/YFP-H148Q, iodide quench fluorescence; ionomycin added to raise cell calcium; hit rate 39% among 2,300; AID 652189; inhibition, % at 10 µM; shares compounds with ANO1 block;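 active = mean duplicate percent inhibition, scaled so buffer wells are 0 and the reference blocker 100, over three buffer SD above buffer mean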
TMEM16A Ca cntr: alters calcium mobilization in TMEM16A HEK293 cells, counter-screen; shares compounds with ANO1 block; TMEM16A/YFP HEK293, Fluo4 calcium mobilization; calcium response (% of ionomycin), % at 10 µM; hit rate 2% among 2,300;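 active = duplicate-averaged calcium signal over 20% of the ionomycin maximum, relative to buffer baseline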;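 also: each well's signal is peak minus trough fluorescence divided by its pre-addition baseline; 0% = buffer wells and 100% = ionomycin wells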
YFP-HEK293 quench: acts in parental YFP-HEK293 cells lacking TMEM16A, counter-screen. YFP ratio F(max-min)/F0 at 10 µM. 2,300 tested, under 10 active. shares compounds with ANO1 block. iodide YFP quench, ionomycin;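 active = yellow fluorescent protein signal ratio exceeding the buffer control mean by over 5 SD of those controls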;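 also: ratio is mean of duplicate wells from kinetic YFP trace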
ClC-1 inh: blocks the rat ClC-1 voltage-dependent chloride channel. shares compounds with ANO1 block. CHO ClC-1-YFP, iodide influx fluorescence quench; iodide control reads 0, buffer control 100. ratio percent, % at 10 µM. 2,300 tested, under 10 active. AID 652236;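 active = duplicate-mean ratio percent above the mean of iodide-only control wells, which defines zero, plus 5 of their SD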;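 also: higher percent means stronger block of ClC-1 iodide influx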
Active calls of the source: *; i = inactive; . = not tested or not shown. This is a sample that favours compounds with a hit; in the whole collection about 2.4% have one here.

SMILES	TMEM16A act	DNA FID counter	ANO1 block	UBC13 inh	Apaf1 inhib	Apaf-1 inh conf2	Rh110 interf inh	others
Oc1c(Br)cc(Br)cc1C=Nc1cccc2ncccc12	i	.	i	-42.5	96.6*	55.8*	5.8	Apaf1 inh interf=>100;TMEM16A reconf=17.5%*;TMEM16A Ca cntr=i;YFP-HEK293 quench=-1.01;ClC-1 inh=-6.0
CC(=O)Oc1ccc(/C=N/NC(=S)Nc2ccccc2)cc1	i	-12.0	i	1.2	-5.9	.	.
CCc1nc(N2CCN(C(C)=O)CC2)c2c3c(sc2n1)CC(C(C)(C)C)CC3 (stereo not drawn)	i	-27.8	i	22.4	41.8*	31.2	10.5
COc1cccc(-c2sc3ccc(OC)cc3c2-c2ccc(O)cc2)c1	i	.	.	12.0	5.9	.	.
CCOC(=O)c1c(C)[nH]c(C)c1C(=O)COC(=O)c1ccc(Cl)c(S(=O)(=O)NCc2ccccc2)c1	i	12.7	i	-0.8	9.2	.	.
COc1ccc(-c2nc(N)ncc2-c2csc(C)n2)c(O)c1OC	i	-9.4	i	-14.4	2.1	.	.
CC(=O)NCc1ccc(C(=O)O)cc1	i	2.3	i	0.9	-23.4	.	.
CC1Sc2ccccc2N(CC(=O)N(C(C)C)C(C)C)C1=O (stereo not drawn)	i	-9.7	i	-11.4	10.4	.	.
O=S(=O)(Nc1nc2ccccc2nc1Cl)c1ccc(F)cc1	i	-13.5	i	-10.1	-11.9	.	.
NS(=O)(=O)c1ccc2c(c1)C1C=CCC1C(C1CC=CCC1)N2 (stereo not drawn)	i	-4.0	100*	-5.9	46.7*	21.2	0.3	TMEM16A reconf=i;TMEM16A Ca cntr=i;YFP-HEK293 quench=-0.834;ClC-1 inh=-7.0
C=C(C)Cc1c(C)c(C#N)c2[nH]c3ccccc3n2c1=O	i	-3.3	i	-14.1	62.0*	45.5*	5.2	Apaf1 inh interf=>100
Cc1nn(-c2ccccc2)c(Cl)c1C(=O)NC1CCCCC1	i	-23.8	i	0.5	9.2	.	.
CC1CN(c2ccc([N+](=O)[O-])c(NCCOc3ccc(Cl)cc3)c2)CC(C)N1 (stereo not drawn)	i	31.8	i	22.5	26.7	.	.
Cc1ccccc1NC(=O)c1ccc(NC(=O)C2CCCO2)cc1 (stereo not drawn)	i	-3.1	i	0.2	-8.1	.	.
CC(C(=O)NC(=O)NC1CCCCC1)N(C)CC(=O)Nc1ccc(F)c(F)c1F (stereo not drawn)	i	.	i	-3.5	46.2*	13.5	6.9
CCCCCn1c(N2CCC(Cc3ccccc3)CC2)nc2c1c(=O)[nH]c(=O)n2C	i	-14.5	100*	17.0	45.8*	31.5	10.7
CC(OC(=O)Cn1[nH]c(=O)c2ccccc2c1=O)C(=O)Nc1ccc(F)cc1 (stereo not drawn)	i	.	i	3.8	-5.8	.	.
CC(=O)N(/N=C1\Sc2ccccc2C1=O)c1cccc(C)c1	i	-11.1	i	-53.4	85.8*	84.7*	4.7	Apaf1 inh interf=>100;TMEM16A reconf=i;TMEM16A Ca cntr=i;YFP-HEK293 quench=-1.14;ClC-1 inh=-15.5
Cn1c(SCC(=O)n2c3c(c4ccccc42)CCCC3)nnc1-c1ccccc1	i	-2.1	i	-11.0	43.2*	34.7	-10.2
COc1ccc2c(c1)CC/C(=C\Nc1ccc3c(c1)OCO3)C2=O	i	3.5	25*	-28.3	78.1*	47.4*	4.4	Apaf1 inh interf=>100;TMEM16A reconf=i;TMEM16A Ca cntr=i;YFP-HEK293 quench=-0.838;ClC-1 inh=4.5
CCC(CO)Oc1cc(NCc2cccc(C(F)(F)F)c2)c2ncn(C(C)C)c2c1 (stereo not drawn)	i	.	.	-1.2	40.9*	17.9	14.5
CCC(=O)N(CC)C1=C(O)c2ccccc2C(=O)C1=O	i	1.8	25*	-55.7	54.7*	14.3	-1.6	TMEM16A reconf=25.5%*;TMEM16A Ca cntr=i;YFP-HEK293 quench=-0.782;ClC-1 inh=-10.5
CC(C)(C)c1ccc(C(=O)NNc2cc(N3CCCCC3)nc(N3CCCCC3)n2)cc1	i	-4.8	i	-15.9	73.4*	43.5*	0.2	Apaf1 inh interf=>100
CCO/C=C1\C(=O)N(c2ccccc2)C(=O)c2ccccc21	i	-2.2	i	3.8	1.6	.	.
CN1C(=O)/C(=C\c2ccc(OC(=O)c3ccco3)cc2)SC1=S	i	-2.5	i	-19.6	-4.2	.	.
SMILES	TMEM16A act	DNA FID counter	ANO1 block	UBC13 inh	Apaf1 inhib	Apaf-1 inh conf2	Rh110 interf inh	others
O=C1Cc2cc(S(=O)(=O)N3CCNCC3)ccc2N1	i	.	.	-3.8	40.1*	10.3	6.3
Oc1ccc(NCc2ccccc2OCc2ccccc2)cc1	i	-0.2	i	4.7	89.5*	18.3	5.6
Cc1cc(C)c(S(=O)(=O)Nc2ccc3c4c(cccc24)CC3)c(C)c1	i	-8.8	100*	5.0	43.0*	15.7	7.0	TMEM16A reconf=i;TMEM16A Ca cntr=i;YFP-HEK293 quench=-1.08;ClC-1 inh=-9.5
CC(=O)N/C(=C\c1ccccc1)C(=O)OCc1ccc(C)cc1	i	-24.9	i	9.1	-1.2	.	.
Cc1ccc(SCCNC(=S)Nc2ccccc2)cc1	i	-8.9	i	8.0	5.3	.	.
OCCNC(=S)Nc1ccc2nsnc2c1	i	0.7	i	-46.7	96.9*	12.7	3.5
S=C(Nc1ccc(N2CCOCC2)cc1)Nc1ccc2nc(-c3ccco3)c(-c3ccco3)nc2c1	i	-19.3	i	31.8	41.3*	26.0	8.8	TMEM16A reconf=i;TMEM16A Ca cntr=i;YFP-HEK293 quench=-1.07;ClC-1 inh=-38.0
CCn1cc(C(=O)OCC(=O)OC2CC(C)CCC2C(C)C)c(=O)c2ccc(C)nc21 (stereo not drawn)	i	-27.8	25*	8.2	47.6*	26.1	7.2	TMEM16A reconf=i;TMEM16A Ca cntr=i;YFP-HEK293 quench=-1.26;ClC-1 inh=-10.5
O=C(O)CNS(=O)(=O)c1ccc2c3c(cccc13)C(=O)N2	i	-7.6	i	-7.1	1.0	.	.
O=C(Nc1nc(-c2ccc(Cl)s2)cs1)c1ccco1	i	-4.6	i	-6.7	1.0	.	.
